Measured values published in publication PMC2819552 (Biochimica et biophysica acta, 2009).
“And” between values parts separate entries of the source, which are not always exact repeats. Equal entries are not always repeated. Where two headings read alike, the source gives them in different places.

Legend:
[1] = system: H. anomala cells (alternative oxidase pathway); assay: Induction of cyanide-resistant respiration in H. anomala cells; assay type: cell-based, Hansenula (Pichia) anomala; conditions: 10 μM inhibitor, cells shaken aerobically at 30°C for 2 hours; None = 0.181
[2] = system: cytochrome b in H. anomala mitochondria; assay: Reduction of cytochrome b in H. anomala mitochondria; assay type: biochemical, Hansenula (Pichia) anomala
H. anomala mitochondria = assay: Superoxide anion generation in H. anomala mitochondria; assay type: biochemical, Hansenula (Pichia) anomala
How it was run: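 Pre-incubated at 30°C in a chemiluminescence reader, then succinate added and inhibitors added in sequence. Read-out was the chemiluminescence peak-height increase sensitive to 0.5 µM superoxide dismutase.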

[3] = target: purified bovine cytochrome bc1 complex (Bos taurus, UniProt P00157+P13272); assay: Cytochrome reduction by DBH2 in purified bovine cytochrome bc1 complex; assay type: biochemical
[4] = target: T1, Rb. capsulatus cytochrome bc1 complex (Rhodobacter capsulatus, UniProt D5ANZ2+D5ANZ3); assay type: biochemical; conditions: for Inhibition of re-reduction of cytochromes c (Qo site forward reaction): pH 7.0, Eh 100 mV
T1 sequence (D5ANZ3 1-437): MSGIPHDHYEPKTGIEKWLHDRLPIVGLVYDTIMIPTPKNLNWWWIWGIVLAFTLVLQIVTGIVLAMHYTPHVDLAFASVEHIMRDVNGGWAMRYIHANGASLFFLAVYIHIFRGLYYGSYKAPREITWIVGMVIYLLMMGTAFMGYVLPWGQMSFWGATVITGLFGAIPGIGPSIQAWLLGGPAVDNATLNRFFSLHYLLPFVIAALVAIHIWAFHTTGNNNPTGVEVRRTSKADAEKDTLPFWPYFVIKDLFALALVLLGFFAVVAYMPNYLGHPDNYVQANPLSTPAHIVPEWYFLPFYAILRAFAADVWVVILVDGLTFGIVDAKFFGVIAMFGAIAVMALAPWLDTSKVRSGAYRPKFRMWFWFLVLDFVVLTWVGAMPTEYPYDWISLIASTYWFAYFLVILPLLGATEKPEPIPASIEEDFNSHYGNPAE
T1 sequence (D5ANZ2 1-191): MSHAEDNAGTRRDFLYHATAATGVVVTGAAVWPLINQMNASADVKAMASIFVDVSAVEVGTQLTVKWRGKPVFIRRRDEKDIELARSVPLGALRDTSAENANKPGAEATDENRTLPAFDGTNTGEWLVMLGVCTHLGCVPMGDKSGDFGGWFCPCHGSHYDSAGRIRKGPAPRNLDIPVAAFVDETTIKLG
T1 sequence (D5ANZ4 22-279 partner): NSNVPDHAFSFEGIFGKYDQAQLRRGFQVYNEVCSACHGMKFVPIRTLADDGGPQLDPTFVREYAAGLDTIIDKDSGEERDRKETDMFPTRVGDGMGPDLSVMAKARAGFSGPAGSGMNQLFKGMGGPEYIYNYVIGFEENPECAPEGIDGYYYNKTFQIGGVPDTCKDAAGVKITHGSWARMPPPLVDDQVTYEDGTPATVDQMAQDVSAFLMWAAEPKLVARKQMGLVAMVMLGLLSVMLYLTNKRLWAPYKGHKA
How it was run: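 Rb. capsulatus chromatophores normalised to reaction centre (0.28 µM), with redox mediators and 2.5 µM valinomycin. Qo forward: 50 mM MOPS pH 7.0, 100 mM KCl, Eh 100 mV. Qi reverse: 50 mM glycine-NaOH pH 9.5, 100 mM KCl, 10 µM myxothiazol, Eh 125 mV.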

[5] = target: T2, Rieske iron-sulfur protein of Rb. capsulatus cytochrome bc1 complex (Rhodobacter capsulatus, UniProt D5ANZ2+D5ANZ3); assay: EPR spectra of the reduced Rieske iron-sulfur protein in chromatophore membranes; assay type: binding; conditions: 10 to 30 μM inhibitor, ascorbate-reduced chromatophore membranes, 20 K
T2 sequence (D5ANZ3 1-437): T1 sequence (D5ANZ3 1-437)
T2 sequence (D5ANZ2 1-191): T1 sequence (D5ANZ2 1-191)
T2 sequence (D5ANZ4 22-279 partner): T1 sequence (D5ANZ4 22-279 partner)

rat liver mitochondria = assay: Succinate-dependent O2 uptake activity in rat liver mitochondria; assay type: biochemical
[6] = 10 μM antimycin A3 added after 15 mM succinate + 10 μM ascochlorin
[7] = 10 μM inhibitor added after 15 mM succinate
[8] = 10 μM inhibitor added after 15 mM succinate + 10 μM antimycin A3

## CCCC[C@H]1C(=O)O[C@H](C)[C@H](NC(=O)c2cccc(NC=O)c2O)C(=O)O[C@@H](C)[C@@H]1OC(=O)CC(C)C [Antimycin A3]
[1]
  CN−-resistant O2 uptake activity: 7.77 nmol O2/min/mg wet cells
[2]; [6]
  ΔA 560–575 × 10^2 (cytochrome b reduction): 0.94
[2]; 10 μM antimycin A3 added after 15 mM succinate + 10 μM myxothiazol
  ΔA 560–575 × 10^2 (cytochrome b reduction): 1.08
[2]; [7]
  ΔA 560–575 × 10^2 (cytochrome b reduction): 1.27 and 1.28
H. anomala mitochondria; [6]
  Chemiluminescence Intensity (superoxide anion generation): 3.6 10^5 counts/min
H. anomala mitochondria; [7]
  Chemiluminescence Intensity (superoxide anion generation): 8.8 10^5 counts/min and 9.1 10^5 counts/min

## CC(/C=C/[C@@]1(C)[C@H](C)CCC(=O)[C@@H]1C)=C\Cc1c(O)c(Cl)c(C)c(C=O)c1O [Ascochlorin]
[1]
  CN−-resistant O2 uptake activity: 7.42 nmol O2/min/mg wet cells
[2]; [7]
  ΔA 560–575 × 10^2 (cytochrome b reduction): 0.92
[2]; [8]
  ΔA 560–575 × 10^2 (cytochrome b reduction): 0.85
H. anomala mitochondria; [7]
  Chemiluminescence Intensity (superoxide anion generation): 2.6 10^5 counts/min
H. anomala mitochondria; [8]
  Chemiluminescence Intensity (superoxide anion generation): 4.6 10^5 counts/min
[3]; 3 μM bovine bc1, 31 μM ascochlorin, DBH2 25 μM, by the first spectrum
  Extent of rapid reduction of cytochrome c1: about 20%
[3]; ascochlorin and antimycin both present, 240 μM ascochlorin
  Rapid reduction of cytochrome bH and c1: about half
[3]; ascochlorin increased from 31 to 360 μM, compared to Fig. 4C
  Further decrease of the extent of the fast reactions: about a factor of two
[4]; 1 μM
  Inhibition of re-reduction of cytochromes c (Qo site forward reaction): partially
[4]; 10 μM
  Inhibition of re-reduction of cytochromes c (Qo site forward reaction): fully
[4]; 1 or 10 μM, 10 μM myxothiazol, pH 9.5, Eh 125 mV
  Inhibition of Qi site-mediated cytochrome b reduction (reverse reaction): completely inhibited
[5]
  Effect on the Rieske ISP gx EPR transition: changes the gx transition

## O=C1C(O)=C([C@H]2CC[C@H](c3ccc(Cl)cc3)CC2)C(=O)c2ccccc21 [Atovaquone]
[1]
  CN−-resistant O2 uptake activity: 0.202 nmol O2/min/mg wet cells

## CC(=CCc1c(O)cc(C)c(C=O)c1O)CCC1(C)C(C)CCC(=O)C1C (centres unmarked) [LL-Z1272 ε]
Rat liver mitochondria
  Inhibition relative to that seen using ascochlorin: about 1/300

## CO/C(=C/C(N)=O)[C@H](C)[C@H](/C=C/c1csc(-c2csc([C@@H](C)/C=C/C=C/C(C)C)n2)n1)OC [Myxothiazol]
[1]
  CN−-resistant O2 uptake activity: 0.375 nmol O2/min/mg wet cells
[2]; [7]
  ΔA 560–575 × 10^2 (cytochrome b reduction): 1.16
[2]; [8]
  ΔA 560–575 × 10^2 (cytochrome b reduction): 1.03
H. anomala mitochondria; [8]
  Chemiluminescence Intensity (superoxide anion generation): 5.4 10^5 counts/min

## CCCCCCCCCC1=C(O)C(=O)c2scnc2C1=O [NHDBT, nonylhydroxydioxobenzothiazole]
[1]
  CN−-resistant O2 uptake activity: 0.225 nmol O2/min/mg wet cells

## C/C=C(C)/C=C/C=C/[C@H](OC)[C@@H](C)[C@@H](OC)[C@@H](C)CCc1oc2c(O)c(OC)cc(OC)c2c(=O)c1C [Stigmatellin]
[1]
  CN−-resistant O2 uptake activity: 0.433 nmol O2/min/mg wet cells

## CCCCCC[C@H]1C(=O)O[C@H](C)[C@H](NC(=O)c2cccc(NC=O)c2O)C(=O)O[C@@H](C)[C@@H]1OC(=O)CC(C)C [antimycin A]
[3]; 3 μM bovine bc1, 30 μM antimycin A, DBH2 25 μM
  Extent of rapid reduction of cytochrome bL: about 20%
[3]; 30 μM antimycin A, within a few minutes
  Level of cytochrome b reduction after reoxidation: about 10%

## Funiculosin
[1]
  CN−-resistant O2 uptake activity: 3.12 nmol O2/min/mg wet cells
